The list is not random: actives were taken first. Their share in the collection is about 1.8%.
LMPTP inh: LMPTP (human) inhibition; inhibition, % at 20 µM; 360,000 tested, 0.22% active; P24666; recombinant LMPTP-A, OMFP fluorogenic substrate, fluorescence intensity; AID 651560;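 active means compounds that cut the enzyme signal by at least half of the control window in the single-dose screen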;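 further: plate controls were DMSO wells with enzyme plus substrate for no effect and substrate without enzyme for full effect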
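Buffer or medium: Bis-Tris pH 6.0, DTT, detergent; Assay system: LMPTP-A enzyme; Quantity: 0.625 nM enzyme; Detection: endpoint fluorescence intensity; Times: 50 min dark incubation at room temperature; Controls: substrate-only low control, DMSO enzyme-plus-substrate high control; Doses: single 20 µM dose; Read-out: percent inhibition versus substrate-only and uninhibited controls; Reagent: 400 µM OMFP.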
STEP inh: blocks human striatal-enriched tyrosine phosphatase | AID 588621 | recombinant STEP, OMFP fluorogenic substrate, fluorescence | P54829 | 360,000 tested, 0.25% active | inhibition, % at 20 µM;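 active means inhibition at 20 µM, scaled per plate between control wells, above about 37%, limit read from the data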;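 further: 0% = DMSO with enzyme and substrate and 100% = substrate only without enzyme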
Target sequence (P54829 whole entry, looked up): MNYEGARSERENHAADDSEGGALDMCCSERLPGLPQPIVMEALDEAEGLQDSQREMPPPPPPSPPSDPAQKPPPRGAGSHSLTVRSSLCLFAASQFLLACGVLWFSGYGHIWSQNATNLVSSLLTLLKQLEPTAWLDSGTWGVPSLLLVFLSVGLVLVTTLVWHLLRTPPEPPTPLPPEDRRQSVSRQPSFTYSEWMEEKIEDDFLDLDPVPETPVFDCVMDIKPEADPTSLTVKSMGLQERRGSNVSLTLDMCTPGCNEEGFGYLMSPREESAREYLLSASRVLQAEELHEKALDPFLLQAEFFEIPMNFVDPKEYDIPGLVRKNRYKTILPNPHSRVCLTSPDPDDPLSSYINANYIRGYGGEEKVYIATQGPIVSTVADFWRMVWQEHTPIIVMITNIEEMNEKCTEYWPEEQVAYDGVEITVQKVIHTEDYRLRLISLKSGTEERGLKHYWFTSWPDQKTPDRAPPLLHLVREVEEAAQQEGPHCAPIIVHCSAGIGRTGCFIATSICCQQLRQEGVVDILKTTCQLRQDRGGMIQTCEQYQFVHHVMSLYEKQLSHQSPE
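Also added – OMFP at 25 µM · Test system – STEP tyrosine phosphatase · Technique – FITC-channel fluorescence of OMFP product · Schedule – 20 min at room temperature, dark · Evaluation – control-normalized % inhibition with plate pattern correction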
SUMO1-SIM PPI: alters human SUMO1 binding to SIM partners; P63165; SUMO1 binding to a labelled peptide, TR-FRET, 1 h; inhibition, % at 20 µM; 360,000 tested, 0.33% active; AID 602429; in the data active means inhibition above about 37%
Scp-1 inhibitor: Scp-1 (human) phosphatase inhibition. AID 493091. Recombinant Scp1, phosphopeptide, malachite green phosphate absorbance. inhibition, % at 20 µM. 340,000 tested, 0.88% active. Q9GZU7;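 active means inhibition above about 50% at 20 µM, limit read from the data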;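 further: plate controls were DMSO wells with enzyme for no effect and wells lacking enzyme for full effect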
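Material – SCP-1 phosphatase catalytic domain, residues 76-261 · Buffer or medium – Acidic Tris acetate buffer with magnesium and detergent · Also added – Phospho 17-mer peptide substrate · Compound – single 20 µM dose, 1% DMSO · Times – 45 min room-temperature reaction, 5 min colour, 30 min stabiliser · Technique – Phosphate-binding colour reagent, absorbance read at 630 nm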
HKDC1 inh: inhibitors of human hexokinase HKDC1; 340,000 tested, 0.16% active; recombinant HKDC1, G6PDH/diaphorase resazurin coupled fluorescence; AID 493160; inhibition, % at 20 µM;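 active means inhibition above about 35% when tested at 20 µM, limit read from the data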;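 further: plate controls were DMSO wells with enzyme for no effect and DMSO wells lacking enzyme for full effect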
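Incubation: 90 min at room temperature in dark / Material: recombinant HKDC1 (HK5) hexokinase enzyme, produced in-house / Quantity: enzyme 5 µg/mL final / Compound: one dose of 20 µM, 1% DMSO / Reagent: glucose and ATP substrates / Buffer or medium: Tris pH 8.0 buffer with MgCl2, Tween-20, BSA, BME / Technique: resorufin fluorescence at 613 nm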
DNMT1 inh: inhibitors of human DNMT1. DNMT1 molecular beacon, Hinp1I cleavage, fluorescence. P26358. 360,000 tested, 0.83% active. AID 588458. inhibition (reported as % activation of signal), % at 10 µM; in the data active means inhibition above about 50%
DNMT1 inh conf: confirmation of human DNMT1 inhibitors; shares compounds with DNMT1 inh; DNMT1 molecular beacon HinP1I cleavage, fluorescence; inhibition, % at 10 µM; 2,300 tested, 8% active;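 active means average inhibition of at least 30% in the single-concentration confirmation test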
DNMT1 interf: counter-screen for DNMT1 inhibitors: spectral interference; shares compounds with DNMT1 inh; DNMT1 molecular beacon spectral interference counterscreen, fluorescence 485/520; activation (fluorescence interference), % at 10 µM; 2,300 tested, 1% active;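 active means activation of at least 30% at 10 µM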;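 further: DNMT1 catalytic domain with a HinP1I cleavage step and a FAM/dabcyl DNA beacon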
The depositor's hits bear a star.

`CCOc1ccc(NC(=O)c2ccc3[nH]c(=O)c(=O)[nH]c3c2)cc1` gave LMPTP inh -0.5, STEP inh 1.4, SUMO1-SIM PPI -0.4, Scp-1 inhibitor 0.0, HKDC1 inh 6.6 and DNMT1 inh 0.7.
`CCCCCCNC(=O)O[C@H]1C[C@@H]2C(=O)N(c3ccccc3)C(=O)[C@@H]2[C@@H]2CN(S(=O)(=O)c3ccc(C)cc3)C[C@]12O` gave LMPTP inh 0.9, STEP inh -4.9, SUMO1-SIM PPI -1.8, DNMT1 inh 75.6*, DNMT1 inh conf 2.5 and DNMT1 interf 3.2.
Screening COCCNS(=O)(=O)c1cc(-c2nn(C)c(=O)c3ccccc23)ccc1C returned LMPTP inh 0.0, STEP inh 1.5, SUMO1-SIM PPI -1.2, Scp-1 inhibitor -3.6, HKDC1 inh 1.7 and DNMT1 inh 2.3.
For C=CCSC1=N/C(=C\c2cc(OC)c3c(c2)OCO3)C(=O)S1 the results were LMPTP inh 10.0, STEP inh -2.3, SUMO1-SIM PPI 2.7, Scp-1 inhibitor -6.4, HKDC1 inh 6.1, DNMT1 inh 73.7*, DNMT1 inh conf 16.9 and DNMT1 interf 9.2.
For COc1cc(C2C=C(C34CC5CC(CC(C5)C3)C4)NC(=S)N2)cc(OC)c1OC (stereo not drawn) the results were LMPTP inh -2.1, STEP inh 2.2, SUMO1-SIM PPI 1.0, Scp-1 inhibitor 7.1, HKDC1 inh -13.8 and DNMT1 inh -5.6.
Screening O=C(OCc1nnc(-c2ccccc2)o1)c1ccccc1 returned LMPTP inh 0.1, STEP inh 0.1, SUMO1-SIM PPI 0.5, Scp-1 inhibitor -7.4, HKDC1 inh 5.1 and DNMT1 inh 1.8.
Screening O=[N+]([O-])c1ccc(C(=S)N2CCC(Cc3ccccc3)CC2)cc1 returned LMPTP inh 0.3, STEP inh -3.0, SUMO1-SIM PPI -10.1, Scp-1 inhibitor -10.7, HKDC1 inh -6.2 and DNMT1 inh -1.3.
For Cc1ccccc1NC(=O)C1Cc2ccccc2CN1C(=O)c1ccco1 (stereo not drawn) the results were LMPTP inh 0.6, STEP inh 2.2, SUMO1-SIM PPI 3.0, Scp-1 inhibitor -4.7, HKDC1 inh 1.1 and DNMT1 inh -5.2.
Screening Cc1c(NS(=O)(=O)c2cc(C(=O)OCC(=O)c3ccccc3F)ccc2Cl)c(=O)n(-c2ccccc2)n1C returned LMPTP inh -1.6, STEP inh 0.0, SUMO1-SIM PPI -3.0, DNMT1 inh 63.2*, DNMT1 inh conf 2.3 and DNMT1 interf 2.9.
For CC(=O)c1c(C)[nH]c(C(=O)CSc2ncnc3sc(-c4ccccc4)cc23)c1C the results were LMPTP inh 1.2, STEP inh 1.0, SUMO1-SIM PPI -1.1, Scp-1 inhibitor -3.9, HKDC1 inh 1.1, DNMT1 inh 53.0*, DNMT1 inh conf -0.3 and DNMT1 interf 1.3.
`CCOc1cc2[nH]c(=S)n(CCC(=O)NCc3ccc(OC)cc3)c(=O)c2cc1OCC` gave LMPTP inh 0.9, STEP inh 4.2, SUMO1-SIM PPI 5.9, Scp-1 inhibitor -7.3, HKDC1 inh -1.9, DNMT1 inh 59.1*, DNMT1 inh conf -2.8 and DNMT1 interf -9.9.
`Cn1c(=O)c2ncn(CC(=O)NCCOc3ccccc3)c2n(C)c1=O` gave LMPTP inh -0.9, STEP inh -2.3, SUMO1-SIM PPI -0.1, Scp-1 inhibitor -8.0, HKDC1 inh -7.1 and DNMT1 inh 4.1.
`CCCCc1nc2sc3c(SCC(=O)NCc4ccco4)ncnc3c2c2c1CCC2` gave LMPTP inh 2.6, STEP inh 4.9, SUMO1-SIM PPI -110.6, Scp-1 inhibitor 46.8, HKDC1 inh 1.8, DNMT1 inh 78.2*, DNMT1 inh conf 6.0 and DNMT1 interf 4.8.
